# Hits are enriched below; roughly 1.7% of the tested compounds scored in any of these assays.
# LMPTP inh: LMPTP (human) inhibition; inhibition, % at 20 µM; recombinant LMPTP-A, OMFP fluorogenic substrate, fluorescence intensity; P24666; 360,000 compounds, 0.22% hits;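 active = compounds that cut the enzyme signal by at least half of the control window in the single-dose screen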;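 note: plate controls were DMSO wells with enzyme plus substrate for no effect and substrate without enzyme for full effect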
#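 Assay system: LMPTP-A phosphatase enzyme | Input: 0.625 nM enzyme | Also added: Fluorogenic phosphatase substrate OMFP at 400 µM final | Compound dosing: One test concentration per compound, 20 µM, with 3% DMSO overall | Schedule: 50 min enzyme reaction at room temperature, protected from light | Signal: Fluorescence intensity | Benchmarks: no-enzyme and uninhibited controls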
# Scp1 inh: Scp-1 (human) phosphatase inhibition; Q9GZU7; Recombinant Scp1, phosphopeptide, malachite green phosphate absorbance; inhibition, % at 20 µM; 340,000 compounds, 0.88% hits;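 active = inhibition above about 50% at 20 µM, limit read from the data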;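 note: plate controls were DMSO wells with enzyme for no effect and wells lacking enzyme for full effect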
#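 Incubation: 45 min enzyme reaction at room temperature / System: truncated SCP-1 phosphatase (76-261aa) / Reagent: Phospho 17-mer peptide substrate / Buffer or medium: Acidic Tris acetate buffer with magnesium and detergent / Signal: absorbance at 630 nm / Doses: one concentration, 20 µM, with 1.0% DMSO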
# STEP block: STEP (human) phosphatase inhibition. P54829. recombinant STEP, OMFP fluorogenic substrate, fluorescence. inhibition, % at 20 µM. 360,000 compounds, 0.25% hits;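 active = inhibition at 20 µM, scaled per plate between control wells, above about 37%, limit read from the data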;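 note: 0% = DMSO with enzyme and substrate and 100% = substrate only without enzyme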
# Target sequence (P54829 whole entry, looked up): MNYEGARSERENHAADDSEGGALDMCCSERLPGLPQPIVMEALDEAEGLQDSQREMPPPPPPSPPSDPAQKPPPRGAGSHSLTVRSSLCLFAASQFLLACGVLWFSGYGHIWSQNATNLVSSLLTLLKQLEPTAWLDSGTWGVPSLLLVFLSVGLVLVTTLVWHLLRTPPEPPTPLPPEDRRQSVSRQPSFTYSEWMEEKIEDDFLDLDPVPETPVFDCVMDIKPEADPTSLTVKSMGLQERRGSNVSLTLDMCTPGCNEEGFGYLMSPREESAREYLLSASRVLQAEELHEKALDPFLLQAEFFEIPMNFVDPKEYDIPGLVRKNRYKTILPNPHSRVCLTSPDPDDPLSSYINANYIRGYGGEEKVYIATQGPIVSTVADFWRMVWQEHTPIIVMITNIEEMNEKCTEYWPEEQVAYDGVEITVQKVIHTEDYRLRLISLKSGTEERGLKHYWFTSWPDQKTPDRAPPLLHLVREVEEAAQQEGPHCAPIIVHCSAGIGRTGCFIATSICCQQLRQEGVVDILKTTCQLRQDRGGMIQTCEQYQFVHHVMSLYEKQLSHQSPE
#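 Also added – OMFP at 25 µM · Test system – STEP tyrosine phosphatase · Technique – FITC-channel fluorescence of OMFP product · Schedule – 20 min at room temperature, dark · Evaluation – control-normalized % inhibition with plate pattern correction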
# DNMT1 inh: blocks human DNA methyltransferase DNMT1; 360,000 compounds, 0.83% hits; P26358; DNMT1 molecular beacon, Hinp1I cleavage, fluorescence; inhibition (reported as % activation of signal), % at 10 µM; in the data active = inhibition above about 50%
# SUMO1 PPI mod: SUMO1-SIM interaction modulation | inhibition, % at 20 µM | AID 602429 | SUMO1 binding to a labelled peptide, TR-FRET, 1 h | P63165 | 360,000 compounds, 0.33% hits; in the data active = inhibition above about 37%
# Beacon interf DR: beacon fluorescence artifact, dose response counter-screen; shares compounds with DNMT1 inh; molecular beacon fluorescence, spectral interference counter-screen; IC50, µM; 200 tested, under 10 active; AID 602382; call rule not given here
# DNMT1 inh conf: confirmation of human DNMT1 inhibitors; DNMT1 molecular beacon HinP1I cleavage, fluorescence; shares compounds with DNMT1 inh; AID 602385; inhibition, % at 10 µM; 2,300 compounds, 8% hits;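 active = average inhibition of at least 30% in the single-concentration confirmation test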
# Beacon interf: shows spectral interference in the DNMT1 beacon assay; shares compounds with DNMT1 inh; DNMT1 molecular beacon spectral interference counterscreen, fluorescence 485/520; activation (fluorescence interference), % at 10 µM; 2,300 compounds, 1% hits; AID 602387;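 active = activation of at least 30% at 10 µM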;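 note: DNMT1 catalytic domain with a HinP1I cleavage step and a FAM/dabcyl DNA beacon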
# * marks the source's active call; other numbers are inactive results; x = no result given.
SMILES,LMPTP inh,Scp1 inh,STEP block,DNMT1 inh,SUMO1 PPI mod,DNMT1 inh conf,Beacon interf,others
O=C(CCN1C(=O)/C(=C/c2ccco2)SC1=S)Nc1ccc(O)cc1C(=O)O,7,64*,35,71*,40*,8,-3,
COc1cccc(S(=O)(=O)N(C)C[C@@H]2Oc3cc(Br)ccc3S(=O)(=O)N([C@@H](C)CO)C[C@@H]2C)c1,-3,x,1,83*,1,0,7,
CN(/N=C/c1c[nH]c2ccccc12)c1cnn(-c2ccc(F)c(Cl)c2)c(=O)c1Cl,1,3,-3,111*,-1,3,8,
CC1(C(=O)Nc2ccc3nc[nH]c3c2)CCN1C(=O)C1(c2ccccc2)CC1 (centres undefined),1,x,-3,101*,0,4,3,
COc1ccccc1CNC(=O)c1c(N)n(CCCN2CCOCC2)c2nc3ccccc3nc12,-2,-6,5,-34,5,x,x,
Cc1ccc2oc(=O)c3cc(C(=O)NCCCN4CCCCCC4)sc3c2c1,28,3,7,67*,13,6,-2,
O=C(CSc1nncs1)NC(=O)NCc1ccco1,0,-6,-2,-3,-1,x,x,
O=C(COc1ccccc1[N+](=O)[O-])Nc1ccc(NC(=O)c2cc3ccccc3o2)cc1,20,29,13,59*,35,2,-4,
Cc1ccc2cc3cc(C(=O)NCc4ccc5c(c4)OCO5)oc3nc2c1,8,9,2,54*,-1,0,-8,
CC(=O)c1sc(Nc2ccc3c(c2)OCO3)nc1C,1,x,2,6,-29,x,x,
COC(=O)[C@@]12C[C@@H](CC(=O)NCCC(C)C)C(=O)N(CCc3ccc(OC)c(OC)c3)C1=CCC(C)(C)C2,-1,x,x,x,-4,x,x,
N#CC1=C2SCN(Cc3ccccc3)CN2C(=O)CC1c1ccc2c(c1)OCO2 (centres undefined),11,-7,3,-10,9,x,x,
CCOC(=O)c1c(C)oc2c1c(C(c1ccccc1)N1CCOCC1)c(O)c1ccccc12 (centres undefined),3,-2,1,-1,7,x,x,
CCc1ccc2c(c1)C(=O)C[C@]1(CCC[C@H](C)C1)O2,1,-4,0,5,3,x,x,
COc1ccc(S(=O)(=O)Nc2ccc(S(=O)(=O)Nc3cc(C)nc(C)n3)cc2)cc1OC,-2,-8,-4,76*,11,3,4,
COc1ccc(C(=O)OCC(=O)Nc2ccc3[nH]c(=O)[nH]c3c2)cc1,1,-3,0,1,6,x,x,
O=C(CCl)N1N=C(c2ccco2)CC1c1ccco1 (centres undefined),8,40,16,87*,12,5,6,
COc1cccc(CN(CC(=O)NCc2ccco2)C(=O)CNS(=O)(=O)c2ccccc2)c1,-1,0,0,57*,1,7,8,
O=C(O)CN1C(=O)/C(=C\c2cc(Br)ccc2OCc2ccc(Cl)cc2)SC1=S,14,-7,16,61*,61*,56*,-9,Beacon interf DR=>99
COC(=O)[C@@]12C[C@@H](CC(=O)N3CCCC3)C(=O)N(Cc3ccccc3)C1=CCC(C)(C)C2,-3,x,x,x,1,x,x,
CC(C)/C=C/C(=O)N1CCC(N2CCC(C(=O)NCC3CCCO3)CC2)CC1 (centres undefined),3,x,2,50*,-2,3,4,
CCCCCOc1ccc(C(=O)CCC(=O)NNC(=O)c2ccncc2)cc1,-1,-4,1,-1,3,x,x,
COc1ccc(-c2ccc3sc4ccccc4c(=O)c3c2)cn1,33,6,7,56*,19,0,-5,
COc1cc(NC(=O)c2ccc3c(c2)S(=O)(=O)N=C2CCCCCN23)cc(OC)c1,0,-8,1,0,5,x,x,
Cc1ccc(C(=O)OCN2C(=O)c3ccccc3C2=O)c(O)c1,1,-8,-2,0,-5,x,x,
SMILES,LMPTP inh,Scp1 inh,STEP block,DNMT1 inh,SUMO1 PPI mod,DNMT1 inh conf,Beacon interf,others
COc1ccccc1OCC(=O)Nc1cc(NC(=O)COc2ccccc2OC)cc(C(=O)O)c1,0,-10,1,-6,11,x,x,
COc1ccc(CN2CCC[C@]3(N[C@H](c4ccc(C)cc4)[C@@H]4C(=O)N(C)C(=O)[C@@H]43)C2=O)cc1,-2,x,-2,2,4,x,x,
Cc1noc(C)c1CCC(=O)NC1CCCN(Cc2ccc(Cl)cc2)C1 (centres undefined),-1,5,0,4,0,x,x,
O=C(O)c1cccc(NC(=S)NC(=O)c2ccc(-c3ccc(Cl)cc3)o2)c1,1,15,3,0,-3,x,x,
CC(C)(C)C(=O)Nc1nnc(CC(=O)NCc2ccccc2)s1,0,-3,10,61*,-2,7,4,
O=C(N/N=C/c1ccc(F)cc1)c1cc(-c2ccco2)nc2ccccc12,61*,81*,16,105*,12,48*,-1,Beacon interf DR=>99
O=C(COC(=O)Cc1ccsc1)NCc1ccccc1,-2,2,23,74*,5,3,4,
Nc1nc2ccc(Cl)cc2cc1C(=O)NCc1ccc(Oc2ccccc2)cc1,-1,x,x,x,3,x,x,
CCCOc1ccc(Cl)cc1/C=C1/C(=O)ON=C1C,1,-7,2,2,-1,x,x,
Cc1ccc(NC(=O)COC(=O)Cn2c(C)csc2=O)c([N+](=O)[O-])c1,2,-3,-1,51*,-20,5,2,
O=S1(=O)CCOC[C@H](CC2CCCCC2)N1Cc1ccccc1Br,3,-11,0,3,3,x,x,
Cc1cc2cc(CNC(=S)Nc3ccc(OC(F)(F)F)cc3)ccc2n1C,2,3,-3,57*,-71,1,4,
Cc1ccc(N2CCN(S(=O)(=O)c3ccc4oc(=O)ccc4c3)CC2)cc1Cl,-2,-5,-1,1,2,x,x,
O=C(O)c1cccc(NC(=O)c2ccc(COc3ccc(Cl)cc3)cc2)c1,2,1,-2,2,16,x,x,
O=C(O)c1ccc(N2CCCCC2)cc1O,1,-4,-8,-1,-2,x,x,
CCN1C(=O)[C@@H]2[C@@H]3CN(S(=O)(=O)c4ccc(C)cc4)[C@@H](c4ccccc4Cl)[C@@H]3C(=O)C[C@@H]2C1=O,0,x,0,-7,3,x,x,
O=C1NN(c2ccc(Cl)cc2)C(=O)/C1=C\c1ccc(-c2cccc(C(=O)O)c2)o1,82*,94*,97*,95*,40*,34*,2,Beacon interf DR=>99
Cc1ccc(Cc2cnc(NC(=O)/C(C#N)=C/c3ccc(-c4ccc([N+](=O)[O-])cc4)o3)s2)cc1,3,-5,6,52*,-17,1,6,
C=CCn1c(=NC(=O)C2CCCCC2)sc2cc(NC(C)=O)ccc21,0,-13,1,51*,-7,0,-3,
CCCCn1c(NS(=O)(=O)c2ccc(C)cc2)c(S(=O)(=O)c2ccccc2)c2nc3ccccc3nc21,25,-17,3,55*,50*,2,-6,
NS(=O)(=O)c1ccc(NC(=O)c2cccc(N3C(=O)c4ccccc4C3=O)c2)cc1,38,6,38,55*,94*,8,2,
C[C@H](CO)N1C[C@H](C)[C@@H](CN(C)C(=O)Nc2ccccc2)Oc2ccc(NC(=O)C3CC3)cc2C1=O,-1,0,6,9,6,x,x,
